Tests used:
[1] = system: Leishmania donovani; experiment: Antileishmanial activity against Leishmania donovani axenic amastigotes after 3 days by tetrazolium dye based spectrophotometric analysis at pH 5.5; format: functional, organism-based; conditions: 72 h
Outline: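 Ld1s axenic amastigote-like L. donovani grown in potassium-based medium, pH 5.5, 37 °C; exposed to compounds for three days; tetrazolium dye added and read spectrophotometrically. IC50 (μM) averaged with standard errors, n ≥ 3.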

[2] = system: Leishmania amazonensis; experiment: Antileishmanial activity against beta-lactamase transfected Leishmania amazonensis promastigotes infected in macrophages after 72 hrs by spectrophotometric analysis; format: functional, organism-based
Outline: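 Macrophages plated and adhered overnight; infected with β-lactamase-transfected L. amazonensis promastigotes (MOI 5:1) overnight; compounds added for 72 hours at 34 °C; nitrocefin in lysis buffer added for 3 to 5 hours further; absorbance read at 490 nm. IC50 (μM) averaged with standard errors, n ≥ 3.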

| Structure (SMILES) | IC50 [1] [µM] | IC50 [2] [µM] |
| --- | --- | --- |
| CC(C)(C)CCOc1cc(NC(=N)c2ccccn2)ccc1-c1ccc(-c2ccc(NC(=N)c3ccccn3)cc2OCCC(C)(C)C)o1 | 28 | > 10 |
| COC(=O)[C@H](N)CCOc1cc(NC(=N)c2ccccn2)ccc1-c1ccc(-c2ccc(NC(=N)c3ccccn3)cc2OCC[C@H](N)C(=O)OC)s1 | > 100 | 5.5 |
| CC(C)Oc1cc(NC(=N)c2ccc(N)cn2)ccc1-c1ccc(-c2ccc(NC(=N)c3ccc(N)cn3)cc2OC(C)C)o1 | 0.82 | 0.64 |
| N=C(Nc1ccc(-c2ccc(-c3ccc(NC(=N)c4ccc(Br)cn4)cc3OC3CCCC3)o2)c(OC2CCCC2)c1)c1ccc(Br)cn1 | > 100 | > 10 |
| CC(C)Oc1cc(NC(=N)c2ccc(N3CCCC3)cn2)ccc1-c1ccc(-c2ccc(NC(=N)c3ccc(N4CCCC4)cn3)cc2OC(C)C)o1 | 1.9 | 0.27 |
| CC(C)COc1cc(NC(=N)c2ccc(Br)cn2)ccc1-c1ccc(-c2ccc(NC(=N)c3ccc(Br)cn3)cc2OCC(C)C)o1 | > 50 | > 10 |
| CC(C)Oc1cc(NC(=N)c2ccc[nH]2)ccc1-c1ccc(-c2ccc(NC(=N)c3ccc[nH]3)cc2OC(C)C)o1 | 16 | 0.9 |
| Cc1cc(NC(=N)c2ccccn2)ccc1-c1ccc(-c2ccc(NC(=N)c3ccccn3)cc2C)o1 | 0.67 | 0.29 |
| CC(C)Oc1cc(NC(=N)c2ccc(Br)cn2)ccc1-c1ccc(-c2ccc(NC(=N)c3ccc(Br)cn3)cc2OC(C)C)o1 | 28 | > 10 |
| Cc1cccc(C(=N)Nc2ccc(-c3ccc(-c4ccc(NC(=N)c5cccc(C)n5)cc4C)o3)c(C)c2)n1 | > 50 | 3.1 |
| Cc1ccc(C(=N)Nc2ccc(-c3ccc(-c4ccc(NC(=N)c5ccc(C)cn5)cc4C)o3)c(C)c2)nc1 | 0.84 | 0.16 |
| N=C(Nc1ccc(-c2ccc(-c3ccc(NC(=N)c4cnccn4)cc3)o2)cc1)c1cnccn1 | > 100 | > 10 |
| CC(C)Oc1cc(NC(=N)c2ccc(F)cn2)ccc1-c1ccc(-c2ccc(NC(=N)c3ccc(F)cn3)cc2OC(C)C)o1 | 2.5 | 0.59 |
| CC(C)Oc1cc(NC(=N)c2ccn(C)n2)ccc1-c1ccc(-c2ccc(NC(=N)c3ccn(C)n3)cc2OC(C)C)o1 | 5.8 | 0.74 |
| CC(C)Oc1cc(NC(=N)c2ccccn2)ccc1-c1ccc(-c2ccc(NC(=N)c3ccccn3)cc2OC(C)C)s1 | 0.68 | 0.045 |
| N=C(Nc1ccc(-c2ccc(-c3ccc(NC(=N)c4ccccn4)cc3OCC(F)(F)F)o2)c(OCC(F)(F)F)c1)c1ccccn1 | 1.1 | 0.25 |
| N=C(Nc1ccc(-c2ccc(-c3ccc(NC(=N)c4ccc(Cl)cn4)cc3OC3CCCC3)o2)c(OC2CCCC2)c1)c1ccc(Cl)cn1 | > 100 | > 10 |
| CC(=O)Nc1nc(C(=N)Nc2ccc(-c3ccc(-c4ccc(NC(=N)c5csc(NC(C)=O)n5)cc4OC(C)C)o3)c(OC(C)C)c2)cs1 | > 100 | 0.22 |
| CC(C)CCOc1cc(NC(=N)c2ncccn2)ccc1-c1ccc(-c2ccc(NC(=N)c3ncccn3)cc2OCCC(C)C)o1 | 7.9 | 0.32 |
| N=C(Nc1ccc(-c2cc(-c3ccccc3)c(-c3ccc(NC(=N)c4ccccn4)cc3)o2)cc1)c1ccccn1 | 1.7 | 0.11 |
| COc1cccc(C(=N)Nc2ccc(-c3ccc(-c4ccc(NC(=N)c5cccc(OC)n5)cc4OC(C)C)o3)c(OC(C)C)c2)n1 | 4.5 | 2.7 |
| N=C(Nc1ccc(-c2ccc(-c3ccc(NC(=N)c4ccccn4)cc3O)o2)c(O)c1)c1ccccn1 | 1.5 | 0.96 |
| CC(C)Oc1cc(NC(=N)c2ccc(Cl)cn2)ccc1-c1ccc(-c2ccc(NC(=N)c3ccc(Cl)cn3)cc2OC(C)C)o1 | 5.6 | > 10 |
| N=C(Nc1ccc(-c2ccc(-c3ccc(NC(=N)c4c[nH]cn4)cc3OC3CCCC3)o2)c(OC2CCCC2)c1)c1c[nH]cn1 | 14 | > 10 |
| N=C(Nc1ccc(-c2ccc(-c3ccc(NC(=N)c4ccccn4)cc3)o2)cc1)c1ccccn1 | 1.6 | 0.53 |
| Cc1c(-c2ccc(NC(=N)c3ccccn3)cc2)oc(-c2ccc(NC(=N)c3ccccn3)cc2)c1C | 0.37 | 0.11 |
| CC(C)Oc1cc(NC(=N)c2cnccn2)ccc1-c1ccc(-c2ccc(NC(=N)c3cnccn3)cc2OC(C)C)o1 | 20 | 3.7 |

| Structure (SMILES) | IC50 [1] [µM] | IC50 [2] [µM] |
| --- | --- | --- |
| N=C(Nc1ccc(-c2ccc(-c3ccc(NC(=N)c4ccccn4)cc3Br)o2)c(Br)c1)c1ccccn1 | 1.2 | 0.62 |
| CNc1nc(C(=N)Nc2ccc(-c3ccc(-c4ccc(NC(=N)c5csc(NC)n5)cc4OC(C)C)o3)c(OC(C)C)c2)cs1 | 1.3 | 0.3 |
| N/C(=N\c1ccc(-c2ccc(-c3ccc(/N=C(\N)c4ccccn4)cc3OC3CCNCC3)o2)c(OC2CCNCC2)c1)c1ccccn1 | 59 | > 10 |
| CC(C)Oc1cc(NC(=N)c2cccnn2)ccc1-c1ccc(-c2ccc(NC(=N)c3cccnn3)cc2OC(C)C)o1 | 1.1 | 1.1 |
| CC(=N)Nc1ccc(-c2ccc(-c3ccc(NC(C)=N)cc3OC3CCCC3)o2)c(OC2CCCC2)c1 | 41 | 4.7 |
| CC(C)Oc1cc(NC(=N)c2cn(C)cn2)ccc1-c1ccc(-c2ccc(NC(=N)c3cn(C)cn3)cc2OC(C)C)o1 | 31 | 5 |
| N=C(Nc1ccc(-c2ccc(-c3ccc(NC(=N)c4ncccn4)cc3OC3CCCC3)o2)c(OC2CCCC2)c1)c1ncccn1 | 1.5 | 0.21 |
| N=C(Nc1ccc(-c2ccc(-c3ccc(NC(=N)c4ccccn4)cc3OC3CCCC3)o2)c(OC2CCCC2)c1)c1ccccn1 | 1.4 | 0.17 |
| CC(C)COc1cc(NC(=N)c2ccccn2)ccc1-c1ccc(-c2ccc(NC(=N)c3ccccn3)cc2OCC(C)C)o1 | 1.1 | 0.095 |
| CC(C)Oc1cc(NC(=N)c2ncc[nH]2)ccc1-c1ccc(-c2ccc(NC(=N)c3ncc[nH]3)cc2OC(C)C)o1 | 1 | 0.37 |
| CC(=O)N(C)c1nc(C(=N)Nc2ccc(-c3ccc(-c4ccc(NC(=N)c5csc(N(C)C(C)=O)n5)cc4OC(C)C)o3)c(OC(C)C)c2)cs1 | 3.6 | 0.81 |
| N=C(Nc1cnc(-c2ccc(-c3cnc(NC(=N)c4ccccn4)cn3)o2)cn1)c1ccccn1 | > 100 | > 10 |
| CC(C)N1CCC(Oc2cc(NC(=N)c3ccccn3)ccc2-c2ccc(-c3ccc(NC(=N)c4ccccn4)cc3OC3CCN(C(C)C)CC3)o2)CC1 | 28 | 2.1 |
| CC(C)COc1cc(NC(=N)c2c[nH]cn2)ccc1-c1ccc(-c2ccc(NC(=N)c3c[nH]cn3)cc2OCC(C)C)o1 | 23 | > 10 |
| Cc1nc(C(=N)Nc2ccc(-c3ccc(-c4ccc(NC(=N)c5csc(C)n5)cc4OC(C)C)o3)c(OC(C)C)c2)cs1 | 1.4 | 0.17 |
| N=C(Nc1ccc(-c2ccc(-c3ccc(NC(=N)c4ccccn4)cc3Cl)o2)c(Cl)c1)c1ccccn1 | 2 | 0.56 |
| COc1ccc(C(=N)Nc2ccc(-c3ccc(-c4ccc(NC(=N)c5ccc(OC)cn5)cc4OC(C)C)o3)c(OC(C)C)c2)nc1 | 1 | 0.13 |
| N=C(Nc1ccc(-c2ccc(-c3ccc(NC(=N)c4ccccn4)cc3F)o2)c(F)c1)c1ccccn1 | 4.2 | 1.4 |
| N=C(Nc1ccc(-c2ccc(-c3ccc(NC(=N)c4ccccn4)cc3OCc3ccccc3)o2)c(OCc2ccccc2)c1)c1ccccn1 | 4.5 | 0.51 |
| CC(C)Oc1cc(NC(=N)c2csc(N)n2)ccc1-c1ccc(-c2ccc(NC(=N)c3csc(N)n3)cc2OC(C)C)o1 | 21 | 1.7 |
| CC(C)CCOc1cc(NC(=N)c2ccccn2)ccc1-c1ccc(-c2ccc(NC(=N)c3ccccn3)cc2OCCC(C)C)o1 | 5.1 | > 10 |
| N=C(Nc1ccc(-c2ccc(-c3ccc(NC(=N)c4ccccn4)nc3)o2)cn1)c1ccccn1 | > 50 | > 10 |
| CC(C)Oc1cc(NC(=N)c2ncccn2)ccc1-c1ccc(-c2ccc(NC(=N)c3ncccn3)cc2OC(C)C)o1 | 0.55 | 0.7 |
| N=C(Nc1ncc(-c2ccc(-c3cnc(NC(=N)c4ccccn4)nc3)o2)cn1)c1ccccn1 | > 100 | > 10 |
| COc1cc(NC(=N)c2ccccn2)ccc1-c1ccc(-c2ccc(NC(=N)c3ccccn3)cc2OC)o1 | 0.53 | 0.37 |
| CC(C)COc1cc(NC(=N)c2ncccn2)ccc1-c1ccc(-c2ccc(NC(=N)c3ncccn3)cc2OCC(C)C)o1 | 2.4 | 0.49 |

Reference: ChEMBL document CHEMBL1811805, “Molecular factors governing inhibition of arylimidamides against Leishmania: conservative computational modeling to improve chemotherapies” (Bioorg Med Chem, 2011)
